Key:
[1] = tested on: HeLa; experiment: Antiproliferative activity against human HeLa cells assessed as growth inhibition after 72 hrs by MTT assay; format: functional, cell-based
Method in brief: (§1)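 IC50 is the concentration inhibiting 50% cell growth. Values are mean ± S.D. from three different experiments, each performed in triplicate.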

[2] = Antiproliferative activity against human SF763 cells assessed as growth inhibition after 72 hrs by MTT assay; format: functional, cell-based; settings: SF763, 72 h
Method in brief: (§2)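 Values are mean ± S.D. from three different experiments, each performed in triplicate.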

[3] = Antiproliferative activity against human HL60 cells assessed as growth inhibition after 72 hrs by MTT assay; format: functional, cell-based; settings: HL-60, 72 h; method in brief: as §2
[4] = Antiproliferative activity against human Bel7402 cells assessed as growth inhibition after 72 hrs by MTT assay; format: functional, cell-based; settings: Bel-7402, 72 h; method in brief: as §1
[5] = tested on: B16; experiment: Antiproliferative activity against mouse B16 cells assessed as growth inhibition after 72 hrs by MTT assay; format: functional, cell-based; settings: B16, 72 h; method in brief: as §1
[6] = tested on: Mus musculus; experiment: Toxicity against mouse xenografted […] cells assessed as body weight at 30 mg/kg, ip administered after 7 days of tumor transplantation (reference value: 18.1 to 18.6 gms); format: organism-based; set-up: dose 30 mg/kg, route intraperitoneal; settings: in vivo, 168 h
Method in brief: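 H22 liver cancer-bearing mice, 10 per group at start and end. Test article given ip at 30 mg/kg, with a vehicle group (0.5 mL/mouse, iv). Body weight was recorded at start and at end, alongside tumor weight.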

[7] = tested on: H22; experiment: In vivo antitumor activity […] cells xenografted in mouse assessed as tumor growth inhibitory ratio at 30 mg/kg, ip administered after 7 days of tumor transplantation measured at 25th day after tumor inoculation; format: functional; settings: 168 h, route intraperitoneal
Method in brief: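 Mice bearing H22 liver cancer, 10 per group. Test article at 30 mg/kg ip. Vehicle 0.5 mL/mouse iv. Cyclophosphamide 30 mg/kg iv as positive control. Tumor weight recorded to give tumor inhibitory ratio.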

[8] = tested on: Mus musculus; experiment: Toxicity against mouse xenografted with mouse B16 cells assessed as body weight at 30 mg/kg, ip administered after 7 days of tumor transplantation (reference value: 18.2 to 18.3 gms); format: organism-based; set-up: dose 30 mg/kg, route intraperitoneal; settings: in vivo, 168 h
[9] = tested on: B16; experiment: In vivo antitumor activity against mouse B16 cells xenografted in mouse assessed as tumor growth inhibitory ratio at 30 mg/kg, ip administered after 7 days of tumor transplantation measured at 25th day after tumor inoculation; format: functional; settings: 168 h, route intraperitoneal

SMILES	IC50 [1] [µM]	IC50 [2] [µM]	IC50 [3] [µM]	IC50 [4] [µM]	IC50 [5] [µM]	Activity [6] [g]	inhibition in vivo at 30 mg/kg [7] [%]	Activity [8] [g]	inhibition in vivo at 30 mg/kg [9] [%]
C=C(C)[C@@H]1CC[C@]2(C(=O)OCCO)CC[C@]3(C)[C@H](CC[C@@H]4[C@@]5(C)Cc6nccnc6[C@@](C)(CO)[C@@H]5CC[C@]43C)[C@@H]12	20.7	13.5	23.6	17.4	13.1	–	–	–	–
C=C(C)[C@@H]1CC[C@]2(C(=O)OCC(=O)OCC)CC[C@]3(C)[C@H](CC[C@@H]4[C@@]5(C)Cc6nccnc6[C@@](C)(CO)[C@@H]5CC[C@]43C)[C@@H]12	17	13.1	23.6	17	11.3	–	–	–	–
C=C(C)[C@@H]1CC[C@]2(C(=O)OCC(=O)O)CC[C@]3(C)[C@H](CC[C@@H]4[C@@]5(C)Cc6nccnc6[C@@](C)(CO)[C@@H]5CC[C@]43C)[C@@H]12	10.1	8.86	19.5	13.1	9.41	–	–	–	–
C=C(C)[C@@H]1CC[C@]2(C(=O)Oc3ccc(C#N)cc3)CC[C@]3(C)[C@H](CC[C@@H]4[C@@]5(C)Cc6nccnc6[C@@](C)(COC(C)=O)[C@@H]5CC[C@]43C)[C@@H]12	7.91	5.77	10.2	8.09	6.02	–	–	–	–
C=C(C)[C@@H]1CC[C@]2(C(=O)O)CC[C@]3(C)[C@H](CC[C@@H]4[C@@]5(C)Cc6nccnc6[C@@](C)(CO)[C@@H]5CC[C@]43C)[C@@H]12	19.6	15.4	24.1	19.1	14.9	–	–	–	–
O=P1(N(CCCl)CCCl)NCCCO1 (centres undefined) [CYCLOPHOSPHAMIDE ANHYDROUS]	–	–	–	–	–	25.7	53.7	–	–
O=c1[nH]cc(F)c(=O)[nH]1 [FLUOROURACIL]	–	–	–	–	–	–	–	26.2	70.3
C=C(C)[C@@H]1CC[C@]2(C(=O)O)CC[C@]3(C)[C@H](CC[C@@H]4[C@@]5(C)CC[C@H](O)[C@@](C)(CO)[C@@H]5CC[C@]43C)[C@@H]12	–	–	–	–	–	26.1	27.8	26.7	32.4
C=C(C)[C@@H]1CC[C@]2(C(=O)NCC(=O)OC)CC[C@]3(C)[C@H](CC[C@@H]4[C@@]5(C)Cc6nccnc6[C@@](C)(COC(C)=O)[C@@H]5CC[C@]43C)[C@@H]12	10.9	9.26	14.7	11.1	8.08	–	–	–	–
COc1cccc2c1C(=O)c1c(O)c3c(c(O)c1C2=O)C[C@@](O)(C(=O)CO)C[C@@H]3O[C@H]1C[C@H](N)[C@H](O)[C@H](C)O1 [DOXORUBICIN]	–	–	–	0.22	–	–	–	–	–
C=CCOC(=O)[C@]12CC[C@@H](C(=C)C)[C@@H]1[C@H]1CC[C@@H]3[C@@]4(C)Cc5nccnc5[C@@](C)(CO)[C@@H]4CC[C@@]3(C)[C@]1(C)CC2	11	8.62	19.1	11.9	8.98	–	–	–	–
C=C(C)[C@@H]1CC[C@]2(C(=O)OCc3ccc(-c4ccccc4C#N)cc3)CC[C@]3(C)[C@H](CC[C@@H]4[C@@]5(C)Cc6nccnc6[C@@](C)(CO)[C@@H]5CC[C@]43C)[C@@H]12	9.32	5.63	11.7	9.37	7.15	–	–	–	–
C=C(C)[C@@H]1CC[C@]2(C(=O)O)CC[C@]3(C)[C@H](CC[C@@H]4[C@@]5(C)Cc6nccnc6[C@@](C)(COC(C)=O)[C@@H]5CC[C@]43C)[C@@H]12	14.6	11.1	20.4	16.8	9.9	–	–	–	–
C=C(C)[C@@H]1CC[C@]2(C(=O)OCCO)CC[C@]3(C)[C@H](CC[C@@H]4[C@@]5(C)Cc6nccnc6[C@@](C)(COC(C)=O)[C@@H]5CC[C@]43C)[C@@H]12	17.5	13	22.2	15.7	12.1	–	–	–	–
C=C(C)[C@@H]1CC[C@]2(C(=O)OCc3ccccc3)CC[C@]3(C)[C@H](CC[C@@H]4[C@@]5(C)Cc6nccnc6[C@@](C)(CO)[C@@H]5CC[C@]43C)[C@@H]12	12.8	9.54	18.9	10.1	8.56	–	–	–	–
C=C(C)[C@@H]1CC[C@]2(C(=O)O[C@@H]3O[C@H](CO)[C@@H](O)[C@H](O)[C@H]3O)CC[C@]3(C)[C@H](CC[C@@H]4[C@@]5(C)Cc6nccnc6[C@@](C)(CO)[C@@H]5CC[C@]43C)[C@@H]12	15.9	11	21.1	17.7	12.8	–	–	–	–
C=C(C)[C@@H]1CC[C@]2(C(=O)OCC)CC[C@]3(C)[C@H](CC[C@@H]4[C@@]5(C)Cc6nccnc6[C@@](C)(CO)[C@@H]5CC[C@]43C)[C@@H]12	15.1	10	22.5	14.8	9.97	–	–	–	–

— ChEMBL document CHEMBL3425458, “Design, synthesis and antitumor activity of triterpenoid pyrazine derivatives from 23-hydroxybetulinic acid” (Eur J Med Chem, 2015)
